NSD2 inh = blocks human histone methyltransferase NSD2 | O96028 | NSD2 peptide methylation, AlphaScreen, 120 min | inhibition, % at 12.5 µM | 0.54% of 310,000 active | AID 743445; in the data active means inhibition above about 50%
FN deposit inh = fibronectin deposition inhibition. inhibition, % at 12.6 µM. AID 743247. 0.086% of 350,000 active. AH1F fibroblasts, Alexa488-fibronectin deposition fluorescence, overnight;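 active means mean inhibition across replicates of 30% or more, regardless of how many single replicates reach that level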;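 further: positive control wells lacked labelled fibronectin entirely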
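Measured by – fluorescence 485/525 nm · System – AH1F fibroblast monolayer, labelled fibronectin deposition · Amount – 10000 cells per well · Buffer or medium – serum-reduced DMEM (2% serum) · Doses – single dose, pinned · Also added – fluorescent fibronectin at 24 nM final · Schedule – 1 h cell attachment, overnight exposure to compound and label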
N-glyco inh = N-linked glycosylation inhibition; 0.23% of 360,000 active; D54 ERlucT glycosylation luciferase reporter, 24 h; percent of 100 nM tunicamycin response; reporter increase, % at 12.5 µM;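 active means mean luciferase reporter signal, scaled so untreated is 0 and the glycosylation-blocking control 100, at or above a set limit in every replicate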;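 further: luciferase carries N-glycosylation sites so blocking glycosylation raises the light; 0% = median of neutral control wells and 100% = median of 100 nM tunicamycin wells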
MLL AF4-AF9 inh = inhibitors of human MLL-AF4/AF9 interaction. 0.47% of 350,000 active. inhibition, % at 10 µM. AlphaScreen, biotin-AF4 peptide binding to FLAG-AF9. P42568;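 active means every replicate reaching a set inhibition limit, whatever the replicate mean, cut at about 25% in these data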;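 further: 0% = plate neutral control median and 100% = total signal loss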
RAD54 inh = RAD54 (human) branch migration inhibition; AID 602329; 0.14% of 360,000 active; Q92698; RAD54 Holliday junction branch migration, FAM/BHQ fluorescence; inhibition, % at 10.4 µM;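 active means mean normalized replicate activity at least 40 and at least half of replicates scoring 40 or more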;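 further: 0% = median of neutral control wells and 100% = median of positive control wells; inhibitors cause a drop in the FAM fluorescence signal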
RAD52 anneal inh = inhibitors of human RAD52 DNA annealing. P43351. recombinant RAD52 DNA annealing, FRET fluorescence. inhibition, % at 18.7 µM. 0.46% of 360,000 active. AID 651710;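 active means every replicate showing at least 50% inhibition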
Target sequence (P43351 whole entry, looked up): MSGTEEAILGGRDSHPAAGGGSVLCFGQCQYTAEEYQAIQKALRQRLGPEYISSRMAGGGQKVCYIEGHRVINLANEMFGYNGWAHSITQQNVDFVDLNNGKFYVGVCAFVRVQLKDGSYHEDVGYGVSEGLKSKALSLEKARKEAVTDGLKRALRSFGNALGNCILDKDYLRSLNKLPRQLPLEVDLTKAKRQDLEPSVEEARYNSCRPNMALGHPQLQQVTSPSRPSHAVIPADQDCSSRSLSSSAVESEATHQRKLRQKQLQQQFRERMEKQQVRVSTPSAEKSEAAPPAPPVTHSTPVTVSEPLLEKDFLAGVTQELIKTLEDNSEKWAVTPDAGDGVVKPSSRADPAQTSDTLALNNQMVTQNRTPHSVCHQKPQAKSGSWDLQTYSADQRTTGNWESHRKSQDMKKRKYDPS
* = called active by the depositor; . = no result shown; + = active, no number; ! = not active in a repeat. An excerpt weighted towards active compounds, which were near 1.2% of everything screened.

SMILES	NSD2 inh	FN deposit inh	N-glyco inh	MLL AF4-AF9 inh	RAD54 inh	RAD52 anneal inh
CCc1nc2ccc(C(=O)NCCNC(C)=O)cn2c1N(CC)CCOC	-2.1	-11.0	2.8	46.0*	11.7	-7.1
COc1ccc(NC(=O)Nc2ccc3c(c2)CC(=O)N([C@@H](C)CO)C[C@H](C)[C@H](CN(C)Cc2ccc4c(c2)OCO4)O3)cc1	.	.	.	-0.1	15.4	4.9
O=C1Cc2c(-c3ccccc3)cc(-c3cccc(Cl)c3)nc2-c2ccccc2N1	-2.4	3.9	72.3*	-4.0	.	-0.4
COc1cccc(-c2ccc3c(c2)[C@@H]2[C@@H](CCN2C(=O)C2CCOCC2)[C@@H](CO)N3)c1	.	9.3	.	-2.4	-9.9	-22.1
COc1cccc(-c2ocnc2C(=O)Nc2ccc(N3CCOCC3)cc2N2CCOCC2)c1	12.8	-3.6	-4.0	35.3*	11.0	-12.5
C[C@@H]1CN([C@H](C)CO)C(=O)c2cc(NC(=O)Cc3ccccc3)ccc2O[C@@H](C)CCCCO[C@H]1CN(C)S(=O)(=O)c1cccs1	.	.	.	.	-1.1	.
O=C(NC1CCCC(C(F)(F)F)C1)c1ccc([N+](=O)[O-])o1 (centres undefined)	1.6	1.1	29.1*	-2.3	5.5	-6.3
C[C@@H]1CN([C@@H](C)CO)C(=O)c2ccccc2-c2ccccc2CO[C@@H]1CN(C)Cc1ccc2c(c1)OCCN2C	.	-3.3	.	36.8*	-3.1	-5.4
Cc1csc(NC(=O)CCSCCc2ccccn2)n1	.	1.4	-0.8	42.4*	-15.9	1.3
COc1cccc(-c2nc(NC(C)(C)C)c3ccccc3n2)c1O	1.8	13.6	-2.1	.	7.5	.
C[C@@H]1CN([C@H](C)CO)C(=O)c2cccc(NC(=O)c3ccncc3)c2O[C@@H]1CN(C)Cc1ccc(Oc2ccccc2)cc1	.	21.1	.	25.0*	-1.6	-1.3
O=C(Nc1cccc(F)c1)N1C[C@H]2[C@@H](c3ccccc31)[C@@H](CO)N2C(=O)c1ccccn1	.	.	.	.	4.3	0.4
CO[C@@H]1CN(C)C(=O)c2cc(NC(=O)C3CCC3)ccc2OC[C@@H](C)NC[C@H]1C	.	1.6	.	-6.6	11.3	-0.5
O=C(O)c1ccccc1NC(c1ccccc1)c1ccc2cccnc2c1O (centres undefined)	.	23.3	5.7	11.7	.	-2.7
CN(C)C(=O)[C@@H]1[C@@H](CO)[C@@H]2Cn3c(ccc(-c4ccncc4)c3=O)[C@@H]2N1Cc1ccccc1F	.	.	.	-5.0	1.4	1.5
CC(C)N(C(=O)[C@H]1C[C@H](CC(=O)NCCCN(C)C)C(=O)N2CCc3c([nH]c4cc(-c5ccco5)ccc34)[C@]12C)C(C)C	.	1.8	-4.8	29.4*	15.8	49.1
O=C(Nc1ccccc1)Nc1ccc2c(c1)[C@H]1C[C@H](CC(=O)N3CCCCC3)O[C@@H](CO)[C@H]1O2	.	.	.	0.2	-1.3	5.1
c1ccc2c3c([nH]c2c1)CCNC3	0.7	1.4	0.8	25.3*	30.3	-1.4
C[C@@H]1CN([C@H](C)CO)S(=O)(=O)c2ccc(C#CC3CC3)cc2O[C@@H]1CN(C)C(=O)CN(C)C	.	.	.	3.5	7.4	4.5
CC(C)CC#Cc1ccc2c(c1)O[C@H](CN(C)Cc1ccccc1F)[C@H](C)CN([C@@H](C)CO)S2(=O)=O	.	9.7	.	0.6	17.0	2.7
Cc1cc(C)n(-c2nc(NCCCN(C)C)c3c4c(sc3n2)CCCC4)n1	.	2.9	1.5	.	21.5	52.5*
COc1ccc(CN(C)C[C@@H]2Oc3ccc(NC(=O)Nc4ccccc4)cc3C(=O)N([C@H](C)CO)C[C@H]2C)cc1	.	.	.	-3.7	57.3*	21.9
NS(=O)(=O)c1ccc(N/N=C2/CCCCC2C2CCCCC2)c([N+](=O)[O-])c1 (centres undefined)	18.9	-10.6	-4.5	30.0*	.	1.1
COc1cccc(S(=O)(=O)N(C)C[C@@H]2Oc3ncc(C#Cc4ccc(C(F)(F)F)cc4)cc3C(=O)N([C@H](C)CO)C[C@@H]2C)c1	.	8.8	.	0.8	-27.6	-11.1
C[C@H](CO)N1C[C@H](C)[C@H](CN(C)S(=O)(=O)c2ccc(F)cc2)Oc2ccc(NC(=O)CCC(F)(F)F)cc2CC1=O	.	.	.	-2.7	3.3	1.6
SMILES	NSD2 inh	FN deposit inh	N-glyco inh	MLL AF4-AF9 inh	RAD54 inh	RAD52 anneal inh
C/C=C/c1cnc2c(c1)C(=O)N([C@H](C)CO)C[C@@H](C)[C@H](CN(C)C(=O)NC1CCCCC1)O2	.	1.7	.	-4.0	0.3	-10.9
C[C@H](CO)N1C[C@H](C)[C@H](CN(C)C(=O)Nc2cccc3ccccc23)Oc2ccc(NC(=O)CCCCCC(=O)Nc3ccccc3N)cc2CC1=O	.	.	.	-1.8	-10.1	-2.6
S=C1NC2=C(CCCC2=C2SCCS2)C(c2ccccc2)N1 (centres undefined)	3.2	0.2	414.5*	-4.4	.	2.5
CN1C(=O)c2cc(NC(=O)Nc3ccc(Cl)cc3)ccc2OC[C@@H]2O[C@@H](CC(=O)NCCN3CCCCC3)CC[C@@H]21	.	4.5	.	11.6	6.6	57.3*
COc1ccc(NC(=O)N2CCCCN3[C@H](CO)[C@H](c4ccc(-c5ccccc5F)cc4)[C@H]3C2)cc1	.	7.4	.	-1.5	21.7	56.6*
O=C(OCn1ncc(Cl)c(Cl)c1=O)c1ccccc1Cl	.	+	-24.8	.	-6.6	.
CC(C)NC(=O)N1C[C@@H]2C(c3ccc(Br)cc3)[C@H](C1)N2CC(F)(F)F (some centres undefined)	.	5.2	.	.	.	.
CC(C)C(=O)Nc1cccc(S(=O)(=O)NC2=NCCC2)c1	0.5	-8.1	5.8	1.6	0.5	2.7
Cc1cccc(S(=O)(=O)N2C[C@@H]3N[C@H](C2)C3c2ccc(-c3ccccc3F)cc2)c1 (some centres undefined)	.	11.1	.	-0.9	.	80.3*!
COc1ccc(CN2CC3(C2)CN(Cc2ccc4c(c2)OCO4)[C@@H](CO)c2[nH]c4cc(OC)ccc4c23)cc1	.	.	.	49.9*	.	.
COc1ccc2c3c([nH]c2c1)[C@H](CO)N(C(=O)CN(C)C)CC31CN(CC2CC2)C1	.	-13.6	.	13.3	.	50.2*
C[C@H](CO)N1C[C@H](C)[C@@H](CN(C)S(=O)(=O)c2ccc(F)cc2)OCc2ccccc2-c2ccccc2C1=O	.	-6.4	.	.	.	.
C[C@@H]1CCCCO[C@H](CN(C)Cc2ccc(C(=O)Nc3ccccc3N)cc2)[C@@H](C)CN([C@H](C)CO)C(=O)c2cc(NS(=O)(=O)c3ccccc3)ccc2O1	.	-7.2	.	-2.8	.	-13.2
O=c1[nH]c(=O)c2nc3c4ccccc4c4ccccc4c3nc2[nH]1	0.4	0.8	95.9*	-1.5	.	-22.4
COc1ccc(/C=C/C(=O)c2ccc(Cl)s2)cc1O	8.9	.	28.0*	.	5.2	.
C[C@H](CO)N1C[C@H](C)[C@@H](CN(C)Cc2ccccc2)Oc2ccc(NC(=O)Nc3ccc(C(F)(F)F)cc3)cc2CC1=O	.	.	.	6.5	-3.7	54.1*
CN1Cc2c(N3CCOCC3)nc3sc(C#N)c(N)c3c2CC1(C)C	4.7	-3.6	4.9	4.8	.	7.6
C[C@H](CO)N1C[C@H](C)[C@@H](CN(C)Cc2ccc3c(c2)OCO3)Oc2ccc(NC(=O)Nc3cccc4ccccc34)cc2CC1=O	.	.	.	7.1	29.9	54.7*

From PubChem
